For 11 molecules, CC50 results are on record in PubChem BioAssay AID651583 (The Scripps Research Institute Molecular Screening Center, 2012).

Active and inactive are the calls of the source.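 The calls were made as follows: active = Toxic to Huh-7.5 liver cells, with CC50, the dose killing half the cells, at most 24 µM; inactive = CC50 above 24 µM.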

This test relates to Huh-7.5 viability, XTT absorbance. The test can be described thus: Huh-7.5 cell cytotoxicity, late-stage follow-up, cytotoxicity control for HCV core dimerization inhibitor project, XTT absorbance, powder samples (AID 651583). The procedure, abridged:
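test system = Huh-7.5 cell line, viability by mitochondrial dehydrogenase activity | schedule = overnight cell plating, 72 h compound exposure at 37 °C | detection = XTT-PMS absorbance, 450/650 nm | replicates = triplicate wells per concentration | read-out = CC50 from fitted % inhibition curve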
In general terms: Tetrazolium dyes change colour on reduction, which living cells bring about.
On to `Cc1ccc(Cc2c(C)nc3nc(SCC(=O)NCCN4CCN(CCc5ccccc5)CC4)nn3c2C)cc1`, for which the CC50 – broadly, the concentration giving 50% cytotoxicity – was > 36 µM (inactive).

For the molecule `Cc1ccc(Cc2c(C)nc3nc(SCC(=O)NCCN4CCCN(S(=O)(=O)c5ccccc5)CC4)nn3c2C)cc1`, the CC50 is 9.51 µM.

Take `Cc1ccc(Cc2c(C)nc3nc(SCC(=O)NCCN4CCCN(S(C)(=O)=O)CC4)nn3c2C)cc1`: the CC50 is 193 µM (inactive).

As to `Cc1ccc(Cc2c(C)nc3nc(SCC(=O)NCCN4CCN(S(=O)(=O)c5ccccc5)CC4)nn3c2C)cc1`, the CC50 was 37.6 µM (inactive).

As to `Cc1ccc(Cc2c(C)nc3nc(SCC(=O)NCCN4CCNCC4)nn3c2C)cc1`, the CC50 was 33.8 µM (inactive).

On to `Cc1ccc(Cc2c(C)nc3nc(SCC(=O)NCCN4CCN(Cc5ccc(Cl)cc5)CC4)nn3c2C)cc1`, for which the CC50 is > 4 µM (inactive).

As for `Cc1ccc(Cc2c(CCc3ccccc3)nc3nc(SC(Cc4ccccc4)C(=O)NCCN4CCOCC4)nn3c2C)cc1` (stereo unspecified), the CC50 was 22.1 µM.

`Cc1ccc(Cc2c(C)nc3nc(SCC(=O)NCCN4CCCCCC4)nn3c2C)cc1`: the CC50 was 42.6 µM (inactive).

Regarding `Cc1ccc(Cc2c(C)nc3nc(SCC(=O)NCCN4CCCN(S(=O)(=O)c5ccc(C)cc5)CC4)nn3c2C)cc1`, the CC50 is 13.8 µM.

As for `Cc1ccc(Cc2c(C)nc3nc(SCC(=O)NCCN4CCOCC4)nn3c2C)cc1`, the CC50 is > 12 µM (inactive).

Turning to `Cc1ccc(Cc2c(C)nc3nc(SCC(=O)NCCN4CCN(Cc5ccc(F)cc5)CC4)nn3c2C)cc1`, the CC50 is 180 µM (inactive).
